The text below walks through data of ChEMBL document CHEMBL4673258, “Discovery of IPN60090, a Clinical Stage Selective Glutaminase-1 (GLS-1) Inhibitor with Excellent Pharmacokinetic and Physicochemical Properties” (J Med Chem, 2020).

For data set [1] the following is noted: rat, microsomes, 0.75 h, 1 µM.
Data set [2] is described as follows: Intrinsic clearance in dog hepatocytes […] at 2 uM measured after 15 to 120 mins by LC-MS analysis. In kind it is ADME, cell-based, Canis lupus familiaris, Hepatocyte. Conditions: time 15-120 min. Put shortly:
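Hepatocytes at 2×10^6 viable cells/mL, mixed with an equal volume of 2 μM compound in KHB buffer. Incubated at 37 °C and quenched with ACN at 0, 15, 30, 60 and 120 min. Analysed by LC/MS, with percent remaining from peak area ratio to internal standard against 0 min. Half-life from a single-phase exponential fit.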

Data set [3] in a line: Permeability across basolateral to apical side in human Caco-2 cells at 10 uM measured after 90 mins by LC-MS/MS analysis. The format is ADME, cell-based. The method, boiled down:
(§1)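 Caco-2 monolayers grown 21–28 days on polycarbonate filter inserts, with TEER and Lucifer Yellow checked before and after. Compound at 10 μM in HBSS with 25 mM HEPES, pH 7.4. Run A→B and B→A at 37 °C for 90 min. Receiver and donor samples quantified by LC-MS/MS.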
On the technique in general: Caco-2 cells form a polarised layer with tight junctions and transporters.

Data set [4] is described as follows: Permeability across apical to basolateral side in human Caco-2 cells at 10 uM measured after 90 mins by LC-MS/MS analysis. In kind it is ADME, cell-based. Put shortly:
as §1

The conditions of data set [5]: human, microsomes, 0.75 h, 1 µM.

Structures are written as SMILES.

In turn, `O=C(Cc1cccc(OC(F)(F)F)c1)Nc1ccc(CCCCc2nnc(NC(=O)Cc3ccccn3)s2)nn1` registered a CLH in data set [1] of 203 mL/min. On the same count and under the same terms, for `O=C(Cc1cccc(OC(F)(F)F)c1)Nc1ccc(CCCCn2cc(C(=O)NCc3ccccn3)nn2)nn1` the value was 162 mL/min. In data set [2], `CNC(=O)c1cn(C[C@H](F)CCc2ccc(NC(=O)Cc3cc(-c4cccc(OC(F)(F)F)c4)ccn3)nn2)nn1` registered a CLint of 0.72 L/h/kg. The permeability in data set [3] is on record as 21 10^-6 cm/s; in data set [4], 5.8 10^-6 cm/s.

In data set [1], `O=C(Cc1ccccc1)Nc1ccc(CCCCn2cc(C(=O)NCc3ccccc3)nn2)nn1` returned a CLH of 128 mL/min. In data set [5], `CNC(=O)c1cn(C[C@H](F)CCc2ccc(NC(=O)Cc3cc(C(F)(F)F)ccn3)nn2)nn1` had a CLH of 0.2 mL/min. `O=C(Cc1ccccn1)Nc1ccc(CCCCn2cc(C(=O)NCc3cccc(OC(F)(F)F)c3)nn2)nn1` yielded a CLH in data set [1] of 283 mL/min.
